From ChEMBL document CHEMBL3091404, “Isoquinoline derivatives as potent CRTH2 antagonists: design, synthesis and SAR” (Bioorg Med Chem, 2013)
pIC50: −log10 of the molar value.

Columns and labels:
[1] = biological target: T1, Prostaglandin D2 receptor 2 (Homo sapiens, UniProt Q9Y5Y4); assay: Antagonist activity at human CRTH2 transfected in human KB8 cells assessed as inhibition of PGD2-induced increase in intracellular Ca2+ by fluo-4AM dye-based assay; assay type: functional, cell-based
T1 sequence (Q9Y5Y4 whole entry): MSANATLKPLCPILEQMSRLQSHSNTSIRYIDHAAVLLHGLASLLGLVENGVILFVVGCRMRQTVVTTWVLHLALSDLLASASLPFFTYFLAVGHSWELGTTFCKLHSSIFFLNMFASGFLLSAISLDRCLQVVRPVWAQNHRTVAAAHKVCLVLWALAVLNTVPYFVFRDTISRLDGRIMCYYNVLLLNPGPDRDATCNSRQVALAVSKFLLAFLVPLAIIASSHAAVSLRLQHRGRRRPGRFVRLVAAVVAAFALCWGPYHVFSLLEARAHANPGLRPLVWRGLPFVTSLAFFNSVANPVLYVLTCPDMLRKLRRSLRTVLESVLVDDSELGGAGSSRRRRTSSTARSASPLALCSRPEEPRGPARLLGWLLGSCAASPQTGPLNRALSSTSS
Summary of the method: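 Cells loaded with 1 µM Fluo-4 AM for 30 min at 37 °C in the dark, washed, resuspended in HBSS with 10 mM HEPES pH 7.3 and 1 mM CaCl₂ (2 × 10⁵ cells/100 µl). Compound added with 100 nM PGD₂; [Ca²⁺]i rise read on FDSS6000. IC₅₀ from ten-point half-log concentration–response curves, mean of two or more independent experiments.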

[2] = Antagonist activity at CRTH2 in human TH2 cells assessed as inhibition of PGD2-induced chemotaxis after 1 hr by hemocytometry
[3] = biological target: T1, Prostaglandin D2 receptor 2; assay: Displacement of [3H]PGD2 from human CRTH2 transfected in CHO cells by liquid scintillation counting analysis; assay type: cell-based
Summary of the method: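 Transfected cells washed and suspended in HBSS with 10 mM HEPES pH 7.3 (2 × 10⁵ cells/100 µl), incubated with 5 nM ³H-PGD₂ for 60 min on ice. Vacuum filtration through GF/C glass fiber filters, four washes with ice-cold PBS containing 0.1% BSA. IC₅₀ from ten-point half-log concentration–response curves, mean of two or more independent experiments.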

SMILES: O=C(O)Cc1cnc(C(=O)c2ccc(NC(=O)C3CCCCC3)cc2)c2ccccc12
- pIC50 [1]: 6.57

SMILES: O=C(O)Cc1cnc(C(=O)c2ccc(NC(=O)c3ccc4ccccc4c3)cc2)c2ccccc12
- pIC50 [1]: 8.00

SMILES: O=C(O)Cc1cnc(C(=O)c2ccc(NC(=O)c3cc4ccccc4[nH]3)cc2)c2ccccc12
- pIC50 [1]: 8.38

SMILES: O=C(O)Cc1cnc(C(=O)c2ccc(NC(=O)c3ccncc3)cc2)c2ccccc12
- pIC50 [1]: < 6.00

SMILES: O=C(O)Cc1cnc(C(=O)c2ccc(NC(=O)c3cccc(Cl)c3)cc2)c2ccccc12
- pIC50 [1]: 8.01

SMILES: O=C(O)Cc1cnc(C(=O)c2ccc(NC(=O)c3ccc(Cl)cc3)cc2)c2ccccc12
- pIC50 [1]: 8.04

SMILES: O=C(O)Cc1cnc(C(=O)c2ccc(NC(=O)c3ccccc3Cl)cc2)c2ccccc12
- pIC50 [1]: < 6.00

SMILES: COc1ccc(C(=O)Nc2ccc(C(=O)c3ncc(CC(=O)O)c4ccccc34)cc2)cc1
- pIC50 [1]: 7.77

SMILES: O=C(O)Cc1cnc(C(=O)c2ccc(NC(=O)c3ccc(Cl)c(Cl)c3)cc2)c2ccccc12
- pIC50 [2]: 7.64
- pIC50 [1]: 7.89

SMILES: O=C(O)Cc1cnc(C(=O)c2ccc(NC(=O)CCc3ccc(Cl)c(Cl)c3)cc2)c2ccccc12
- pIC50 [1]: 7.74

SMILES: O=C(O)Cc1cnc(C(=O)c2ccc(NCc3ccc(Cl)c(Cl)c3)cc2)c2ccccc12
- pIC50 [1]: 7.37

SMILES: O=C(O)Cc1cnc(C(=O)c2ccc(C(=O)Nc3ccc(Cl)c(Cl)c3)cc2)c2ccccc12
- pIC50 [1]: 7.89

SMILES: O=C(O)Cc1cnc(C(=O)c2ccc(C(=O)NCCc3ccc(Cl)cc3)cc2)c2ccccc12
- pIC50 [1]: 7.92

SMILES: CC(C)(C(=O)O)c1cnc(C(=O)c2ccc(C(=O)NCCc3ccc(Cl)cc3)cc2)c2ccccc12
- pIC50 [1]: < 6.00

SMILES: O=C(O)COc1cnc(C(=O)c2ccc(C(=O)NCCc3ccc(Cl)cc3)cc2)c2ccccc12
- pIC50 [1]: 7.00

SMILES: O=C(O)Cc1cnc(C(=O)c2ccc(NC(=O)OCc3ccc(Cl)c(Cl)c3)cc2)c2ccccc12
- pIC50 [3]: 8.17
- pIC50 [1]: 8.28

SMILES: O=C(O)Cc1cnc(C(=O)c2ccc(C(=O)Nc3ccc(Cl)cc3)cc2)c2ccccc12
- pIC50 [3]: 8.09
- pIC50 [1]: 7.42

SMILES: O=C(O)Cc1cnc(C(=O)c2ccc(C(=O)NCCc3ccc(Cl)c(Cl)c3)cc2)c2ccccc12
- pIC50 [3]: 8.43
- pIC50 [1]: 7.74

SMILES: O=C(O)Cc1cnc(C(=O)c2ccc(OCCc3ccc(Cl)cc3)cc2)c2ccccc12
- pIC50 [3]: 7.92
- pIC50 [1]: 6.89

SMILES: O=C(O)Cc1cnc(C(=O)c2ccc(OCCCc3ccc(Cl)cc3)cc2)c2ccccc12
- pIC50 [3]: 7.96
- pIC50 [1]: 7.07

SMILES: Cc1ccc(C(=O)Nc2ccc(C(=O)c3ncc(CC(=O)O)c4ccccc34)cc2)cc1
- pIC50 [3]: 8.28
- pIC50 [1]: 7.74

SMILES: O=C(O)Cc1cnc(C(=O)c2ccc(NC(=O)c3ccc(OC(F)(F)F)cc3)cc2)c2ccccc12
- pIC50 [3]: 7.96
- pIC50 [1]: 8.06

SMILES: N#Cc1ccc(C(=O)Nc2ccc(C(=O)c3ncc(CC(=O)O)c4ccccc34)cc2)cc1
- pIC50 [3]: 8.11
- pIC50 [1]: < 6.00

SMILES: O=C(O)Cc1cnc(C(=O)c2ccc(NC(=O)c3ccc([N+](=O)[O-])cc3)cc2)c2ccccc12
- pIC50 [3]: 8.00
- pIC50 [1]: 7.55

SMILES: CN(C)c1ccc(C(=O)Nc2ccc(C(=O)c3ncc(CC(=O)O)c4ccccc34)cc2)cc1
- pIC50 [3]: 8.21
- pIC50 [1]: 7.89

SMILES: O=C(O)Cc1cnc(C(=O)c2ccc(NC(=O)c3ccc(-c4ccccc4)cc3)cc2)c2ccccc12
- pIC50 [3]: 7.74
- pIC50 [1]: 7.85

SMILES: O=C(O)Cc1cnc(C(=O)c2ccc(NC(=O)c3ccc(Oc4ccccc4)cc3)cc2)c2ccccc12
- pIC50 [3]: 7.85
- pIC50 [1]: 6.92

SMILES: O=C(O)Cc1cnc(C(=O)c2ccc(NC(=O)Cc3ccc(Cl)c(Cl)c3)cc2)c2ccccc12
- pIC50 [3]: 7.82
- pIC50 [1]: 7.52

SMILES: O=C(O)Cc1cnc(C(=O)c2ccc(NC(=O)Nc3ccc(Cl)c(Cl)c3)cc2)c2ccccc12
- pIC50 [3]: 7.89
- pIC50 [1]: 7.44

SMILES: O=C(O)Cc1cnc(C(=O)c2ccc(NC(=O)CC3CCCCC3)cc2)c2ccccc12
- pIC50 [3]: 7.70
- pIC50 [1]: 6.66

SMILES: O=C(O)Cc1cnc(C(=O)c2ccc(NC(=O)CC34CC5CC(CC(C5)C3)C4)cc2)c2ccccc12
- pIC50 [3]: 7.68
- pIC50 [1]: 7.01

SMILES: O=C(O)Cc1cnc(C(=O)c2ccc(NC(=O)C3CCOCC3)cc2)c2ccccc12
- pIC50 [3]: 6.40
- pIC50 [1]: < 6.00

SMILES: O=C(O)Cc1cnc(C(=O)c2ccc(NC(=O)c3cccc4ccccc34)cc2)c2ccccc12
- pIC50 [3]: 7.51
- pIC50 [1]: 6.46

SMILES: O=C(O)Cc1cnc(C(=O)c2ccc(NC(=O)c3cc4ccccc4o3)cc2)c2ccccc12
- pIC50 [3]: 8.42
- pIC50 [1]: 8.13

SMILES: O=C(O)Cc1cnc(C(=O)c2ccc(NC(=O)c3ccccn3)cc2)c2ccccc12
- pIC50 [3]: 7.32

SMILES: O=C(O)Cc1cnc(C(=O)c2ccc(NC(=O)c3cccnn3)cc2)c2ccccc12
- pIC50 [3]: 6.49
- pIC50 [1]: < 6.00

SMILES: O=C(O)Cc1cnc(C(=O)c2ccc(NC(=O)c3cscn3)cc2)c2ccccc12
- pIC50 [3]: 7.17
- pIC50 [1]: < 6.00

SMILES: O=C(O)Cc1cnc(C(=O)c2ccc(NC(=O)C3CC3)cc2)c2ccccc12
- pIC50 [3]: 7.30
